ChEMBL document CHEMBL1152660, “Structural analogues of diosgenyl saponins: synthesis and anticancer activity” (Bioorg Med Chem, 2009)
Calls of active or inactive are those of the source. The rule behind the calls is not given here.

Columns and labels:
MCF7 (human) = assay: Cytotoxicity against human MCF7 cells after 72 hrs by MTT assay; settings: MCF7, 72 h
HeLa (human) = assay: Cytotoxicity against human HeLa cells after 72 hrs by MTT assay
HeLa = assay: Cytotoxicity against human HeLa cells at 50 uM after 72 hrs by MTT assay; assay type: functional, cell-based
In short: (§1)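 The MTT proliferation assay used MCF-7 or HeLa cells at 2000 per well in DMEM with 10% FBS at 37 °C and 5% CO2, with a 3-day exposure to DMSO-dissolved analogues diluted in medium. Compounds were tested up to the top concentration. A490 at that concentration is reported as percent of the absorbance of untreated cells.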

MCF7 = assay: Cytotoxicity against human MCF7 cells at 50 uM after 72 hrs by MTT assay; assay type: functional
In short: as §1

Structure (SMILES) | IC50 (MCF7 (human)) | IC50 (HeLa (human)) | Activity (HeLa) | Activity (MCF7)
C[C@@H]1CC[C@@]2(OC1)O[C@H]1C[C@H]3[C@@H]4CC=C5C[C@@H](O[C@@H]6O[C@H](CO)[C@@H](O)[C@H](O)[C@H]6NC(=O)CCCCC6CCSS6)CC[C@]5(C)[C@H]4CC[C@]3(C)[C@H]1[C@@H]2C (stereo partly drawn) [ALPHA LIPOYL] | 6.9 µM | 7.3 µM |  | 
C[C@@H]1CC[C@@]2(OC1)O[C@H]1C[C@H]3[C@@H]4CC=C5C[C@@H](O[C@@H]6O[C@H](CO)[C@@H](O[C@@H]7O[C@@H](C)[C@H](O)[C@@H](O)[C@H]7O)[C@H](O)[C@H]6NC(=O)c6cc([N+](=O)[O-])cc([N+](=O)[O-])c6)CC[C@]5(C)[C@H]4CC[C@]3(C)[C@H]1[C@@H]2C | 39.5 µM |  | inactive | 
C[C@@H]1CC[C@@]2(OC1)O[C@H]1C[C@H]3[C@@H]4CC=C5C[C@@H](O[C@@H]6O[C@H](CO)[C@@H](O)[C@H](O)[C@H]6NC(=O)c6cc([N+](=O)[O-])cc([N+](=O)[O-])c6)CC[C@]5(C)[C@H]4CC[C@]3(C)[C@H]1[C@@H]2C | 18.7 µM | 21 µM |  | 
C[C@@H]1CC[C@@]2(OC1)O[C@H]1C[C@H]3[C@@H]4CC=C5C[C@@H](O[C@@H]6O[C@H](CO)[C@@H](O[C@@H]7O[C@@H](C)[C@H](O)[C@@H](O)[C@H]7O)[C@H](O)[C@H]6NC(=O)c6cccc([N+](=O)[O-])c6)CC[C@]5(C)[C@H]4CC[C@]3(C)[C@H]1[C@@H]2C | 22.8 µM | 39.4 µM |  | 
C[C@@H]1CC[C@@]2(OC1)O[C@H]1C[C@H]3[C@@H]4CC=C5C[C@@H](O[C@@H]6O[C@H](CO)[C@@H](O)[C@H](O)[C@H]6NC(=O)c6cccc([N+](=O)[O-])c6)CC[C@]5(C)[C@H]4CC[C@]3(C)[C@H]1[C@@H]2C | 13.6 µM | 16.1 µM |  | 
C[C@@H]1CC[C@@]2(OC1)O[C@H]1C[C@H]3[C@@H]4CC=C5C[C@@H](O[C@@H]6O[C@H](CO)[C@@H](O[C@@H]7O[C@@H](C)[C@H](O)[C@@H](O)[C@H]7O)[C@H](O)[C@H]6NC(=O)CCCCC6CCSS6)CC[C@]5(C)[C@H]4CC[C@]3(C)[C@H]1[C@@H]2C (mixture of isomers) | 18.8 µM | 39.9 µM |  | 
COc1cccc2c1C(=O)c1c(O)c3c(c(O)c1C2=O)C[C@@](O)(C(=O)CO)C[C@@H]3O[C@H]1C[C@H](N)[C@H](O)[C@H](C)O1 [DOXORUBICIN] | 0.73 µM | 1.03 µM |  | 
C[C@@H]1CC[C@@]2(OC1)O[C@H]1C[C@H]3[C@@H]4CC=C5C[C@@H](O[C@@H]6O[C@H](CO)[C@@H](O)[C@H](O)[C@H]6NC(=O)c6ccccc6)CC[C@]5(C)[C@H]4CC[C@]3(C)[C@H]1[C@@H]2C | 19.4 µM | 18 µM |  | 
C[C@@H]1CC[C@@]2(OC1)O[C@H]1C[C@H]3[C@@H]4CC=C5C[C@@H](O[C@@H]6O[C@H](CO)[C@@H](O[C@@H]7O[C@@H](C)[C@H](O)[C@@H](O)[C@H]7O)[C@H](O)[C@H]6NC(=O)c6ccccc6)CC[C@]5(C)[C@H]4CC[C@]3(C)[C@H]1[C@@H]2C | > 50 µM |  | inactive | 68%
